Measured values from ChEMBL document CHEMBL3621126, “Difluoromethyl ketones: Potent inhibitors of wild type and carbamate-insensitive G119S mutant Anopheles gambiae acetylcholinesterase” (Bioorg Med Chem Lett, 2015).
Values after ≈ are worked out from the molar mass of the structure shown.

test system: Anopheles gambiae; experiment: Insecticidal activity against Anopheles gambiae G3 assessed as fumigation mortality at 10 ng/mL after 24 hrs by mason jar assay; assay type: functional; conditions: G3, 24 h
In short: (§1)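 Fumigation of adult G3 An. gambiae in a sealed 1 L vessel, with % mortality read after 24 h. Nominal concentration was calculated from the inhibitor mass delivered and the vessel volume.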

Row | SMILES | mortality at 0.01 µg/mL
1 | COP(=O)(OC)OC=C(Cl)Cl [DICHLORVOS] | 100%

test system: Anopheles gambiae; experiment: Insecticidal activity against Anopheles gambiae G3 assessed as torsal contact toxicity by measuring mortality after 24 hrs by filter paper based method; assay type: functional; conditions: G3, 24 h
In short: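 Adult susceptible G3 An. gambiae were tested by the WHO treated-paper tarsal contact protocol. Papers were treated with ethanolic compound solutions and dried overnight. Mosquitoes were exposed 1 h and mortality recorded 24 h later.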

Row | SMILES | LC50
2 | CNC(=O)Oc1ccccc1OC(C)C [PROPOXUR] | 32 µg/mL (≈ 153 µM)

test system: not listed separately; experiment: Inhibition of recombinant Anopheles gambiae AChE G119S mutant after 1380 mins by Ellman assay; conditions: not given
In short: (§2)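 Recombinant G119S mutant An. gambiae AChE; modified Ellman assay in microtiter plates at 23 ± 1°C, pH 7.7, 0.1% (v/v) DMSO. Enzyme preincubated with inhibitor over a range of concentrations before substrate added; inhibitor-free controls flank 10 concentrations, right-hand control used for residual activity (v/v0). IC50 taken from sigmoidal plots of v/v0 versus [I].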

Row | SMILES | IC50
3 | CCC(CC)n1cc(C(=O)C(F)F)cn1 | 25.1 nM

target: T1, Acetylcholinesterase (Anopheles gambiae, UniProt Q869C3); experiment: Inhibition of recombinant Anopheles gambiae wild type AChE after 10 mins by Ellman assay; conditions: not given
T1 sequence (Q869C3 whole entry): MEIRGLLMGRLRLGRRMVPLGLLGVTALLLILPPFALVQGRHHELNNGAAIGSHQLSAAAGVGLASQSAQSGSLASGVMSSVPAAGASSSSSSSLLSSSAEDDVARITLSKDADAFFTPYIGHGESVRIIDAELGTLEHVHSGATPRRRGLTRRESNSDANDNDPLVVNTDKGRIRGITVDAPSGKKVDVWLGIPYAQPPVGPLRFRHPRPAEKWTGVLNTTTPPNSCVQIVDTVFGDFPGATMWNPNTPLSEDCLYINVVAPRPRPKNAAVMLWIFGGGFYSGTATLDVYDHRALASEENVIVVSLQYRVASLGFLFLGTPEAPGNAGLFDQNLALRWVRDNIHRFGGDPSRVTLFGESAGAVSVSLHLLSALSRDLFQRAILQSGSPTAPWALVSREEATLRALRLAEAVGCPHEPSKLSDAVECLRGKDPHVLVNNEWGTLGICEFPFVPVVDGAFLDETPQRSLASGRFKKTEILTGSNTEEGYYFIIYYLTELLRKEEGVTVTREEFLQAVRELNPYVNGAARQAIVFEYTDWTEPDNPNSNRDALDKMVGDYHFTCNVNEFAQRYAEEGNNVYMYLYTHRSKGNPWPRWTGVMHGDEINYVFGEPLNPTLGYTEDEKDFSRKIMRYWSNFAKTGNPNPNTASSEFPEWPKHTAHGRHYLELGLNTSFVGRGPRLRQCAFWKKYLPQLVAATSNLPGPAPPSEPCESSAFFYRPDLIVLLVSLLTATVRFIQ

Row | SMILES | IC50
4 | C[Si](C)(C)c1cccc(C(=O)C(F)(F)F)c1 | 848 nM
5 | CC(C)n1cc(C(=O)CF)cn1 | > 10000 nM
6 | CCC(CC)n1cc(C(=O)C(F)F)cn1 | 1.01 nM
7 | CCC(C)n1cc(C(=O)CF)cn1 (stereo not given) | 2750 nM
8 | CCC(C)n1cc(C(=O)C(F)(F)F)cn1 (stereo not given) | 2.47 nM
9 | CCCC(C)n1cc(C(=O)C(F)(F)F)cn1 (stereo not given) | 3.74 nM
10 | CCC(C)n1cc(C(=O)C(F)F)cn1 (stereo not given) | 26.3 nM
11 | CC(C)(C)c1cccc(C(=O)C(F)(F)F)c1 | 53.4 nM
12 | O=C(CF)c1cnn(C2CCCC2)c1 | 5860 nM
13 | CC(C)n1cc(C(=O)C(F)(F)F)cn1 | 142 nM
14 | CNC(=O)Oc1ccccc1OC(C)C [PROPOXUR] | 182 nM
15 | COP(=O)(OC)OC=C(Cl)Cl [DICHLORVOS] | 324 nM

target: T2, Acetylcholinesterase (Homo sapiens, UniProt P22303); experiment: Inhibition of recombinant human AChE after 10 mins by Ellman assay; conditions: not given
T2 sequence (P22303 whole entry): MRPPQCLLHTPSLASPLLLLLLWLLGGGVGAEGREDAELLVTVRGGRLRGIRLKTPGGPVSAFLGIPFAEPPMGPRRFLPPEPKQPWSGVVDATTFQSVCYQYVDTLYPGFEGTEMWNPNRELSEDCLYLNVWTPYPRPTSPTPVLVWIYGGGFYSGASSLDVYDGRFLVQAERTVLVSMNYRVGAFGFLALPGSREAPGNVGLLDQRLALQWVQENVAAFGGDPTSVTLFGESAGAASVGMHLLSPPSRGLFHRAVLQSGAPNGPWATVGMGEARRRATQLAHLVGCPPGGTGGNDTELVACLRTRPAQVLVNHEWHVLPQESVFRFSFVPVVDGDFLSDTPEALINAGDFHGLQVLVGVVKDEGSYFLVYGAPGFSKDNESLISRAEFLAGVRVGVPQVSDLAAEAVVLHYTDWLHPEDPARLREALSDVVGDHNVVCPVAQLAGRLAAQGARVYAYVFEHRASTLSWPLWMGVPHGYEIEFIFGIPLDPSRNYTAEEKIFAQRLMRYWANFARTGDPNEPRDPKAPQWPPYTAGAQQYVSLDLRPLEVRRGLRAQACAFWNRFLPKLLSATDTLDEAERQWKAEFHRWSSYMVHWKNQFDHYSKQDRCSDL

Row | SMILES | IC50
16 | C[Si](C)(C)c1cccc(C(=O)C(F)(F)F)c1 | 285 nM
17 | CC(C)n1cc(C(=O)CF)cn1 | > 10000 nM
18 | CCC(CC)n1cc(C(=O)C(F)F)cn1 | 28.8 nM
19 | CCC(C)n1cc(C(=O)CF)cn1 (stereo not given) | 16900 nM
20 | CCC(C)n1cc(C(=O)C(F)(F)F)cn1 (stereo not given) | 6.47 nM
21 | CCCC(C)n1cc(C(=O)C(F)(F)F)cn1 (stereo not given) | 7.15 nM
22 | CCC(C)n1cc(C(=O)C(F)F)cn1 (stereo not given) | 110 nM
23 | CC(C)(C)c1cccc(C(=O)C(F)(F)F)c1 | 14.6 nM
24 | O=C(CF)c1cnn(C2CCCC2)c1 | 2500 nM
25 | CC(C)n1cc(C(=O)C(F)(F)F)cn1 | 77.5 nM
26 | CNC(=O)Oc1ccccc1OC(C)C [PROPOXUR] | 2300 nM

test system: Anopheles gambiae; experiment: Insecticidal activity against Anopheles gambiae G3 assessed as mortality at 50 ng/insect after 24 hrs (reference value: 11 +/- 4%); assay type: functional; conditions: not given

Row | SMILES | mortality
27 | CCC(CC)n1cc(C(=O)C(F)F)cn1 | 21%
28 | COP(=O)(OC)OC=C(Cl)Cl [DICHLORVOS] | 83%

target: T2, Acetylcholinesterase; experiment: Inhibition of recombinant human AChE after 60 mins by Ellman assay; conditions: not given

Row | SMILES | IC50
29 | C[Si](C)(C)c1cccc(C(=O)C(F)(F)F)c1 | 92.9 nM
30 | CC(C)n1cc(C(=O)CF)cn1 | > 10000 nM
31 | CCC(CC)n1cc(C(=O)C(F)F)cn1 | 35.2 nM
32 | CCC(C)n1cc(C(=O)CF)cn1 (stereo not given) | 18000 nM
33 | CCC(C)n1cc(C(=O)C(F)(F)F)cn1 (stereo not given) | 8.84 nM
34 | CCCC(C)n1cc(C(=O)C(F)(F)F)cn1 (stereo not given) | 8.37 nM
35 | CCC(C)n1cc(C(=O)C(F)F)cn1 (stereo not given) | 85.9 nM
36 | CC(C)(C)c1cccc(C(=O)C(F)(F)F)c1 | 5 nM
37 | O=C(CF)c1cnn(C2CCCC2)c1 | 1310 nM
38 | CC(C)n1cc(C(=O)C(F)(F)F)cn1 | 121 nM
39 | CNC(=O)Oc1ccccc1OC(C)C [PROPOXUR] | 590 nM

target: Acetylcholinesterase (Anopheles gambiae) (UniProt Q869C3); experiment: Inhibition of recombinant Anopheles gambiae wild type AChE by Ellman assay; conditions: TDE = time-dependent effect
In short: (§3)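 Modified Ellman assay in microtiter plates with recombinant enzymes (human AChE, wild-type or G119S Anopheles gambiae AChE). Inhibitor preincubated 10 or 60 min at 23 ± 1°C, pH 7.7, 0.1% (v/v) DMSO, before adding substrate. Ten inhibitor concentrations were run alongside inhibitor-free control wells. IC50 was taken from sigmoidal plots of residual activity (v/v0) vs [I].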

Chain of Acetylcholinesterase (Anopheles gambiae) (Q869C3 39-737 limits assumed): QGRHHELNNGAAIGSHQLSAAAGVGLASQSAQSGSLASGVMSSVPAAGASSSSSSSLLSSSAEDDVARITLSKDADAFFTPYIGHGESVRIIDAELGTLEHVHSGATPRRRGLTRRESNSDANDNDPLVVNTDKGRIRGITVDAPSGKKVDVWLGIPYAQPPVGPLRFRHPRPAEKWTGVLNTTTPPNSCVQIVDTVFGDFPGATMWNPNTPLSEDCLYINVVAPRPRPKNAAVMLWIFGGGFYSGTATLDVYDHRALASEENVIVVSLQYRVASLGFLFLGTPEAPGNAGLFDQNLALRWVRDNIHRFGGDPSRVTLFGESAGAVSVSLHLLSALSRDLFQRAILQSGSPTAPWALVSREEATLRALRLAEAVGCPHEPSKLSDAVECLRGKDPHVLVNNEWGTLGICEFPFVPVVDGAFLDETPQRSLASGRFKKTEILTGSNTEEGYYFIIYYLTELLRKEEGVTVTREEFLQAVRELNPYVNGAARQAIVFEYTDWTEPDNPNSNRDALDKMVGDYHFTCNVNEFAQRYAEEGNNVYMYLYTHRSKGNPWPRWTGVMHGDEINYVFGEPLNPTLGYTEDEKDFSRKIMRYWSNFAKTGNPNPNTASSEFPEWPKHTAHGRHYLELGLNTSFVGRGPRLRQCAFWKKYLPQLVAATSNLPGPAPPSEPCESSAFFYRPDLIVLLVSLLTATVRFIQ

Row | SMILES | inhibition
40 | C[Si](C)(C)c1cccc(C(=O)C(F)(F)F)c1 | tde
41 | CCC(C)n1cc(C(=O)C(F)(F)F)cn1 (stereo not given) | tde
42 | CCCC(C)n1cc(C(=O)C(F)(F)F)cn1 (stereo not given) | tde
43 | CC(C)(C)c1cccc(C(=O)C(F)(F)F)c1 | tde
44 | CC(C)n1cc(C(=O)C(F)(F)F)cn1 | tde

test system: Anopheles gambiae; experiment: Insecticidal activity against Anopheles gambiae G3 assessed as mortality after 24 hrs; assay type: functional; conditions: not given

Row | SMILES | LD50
45 | CNC(=O)Oc1ccccc1OC(C)C [PROPOXUR] | 0.2 ng

test system: not listed separately; experiment: Inhibition of Anopheles gambiae AChE G119S mutant after 10 mins by Ellman assay; conditions: not given

Row | SMILES | IC50
46 | C[Si](C)(C)c1cccc(C(=O)C(F)(F)F)c1 | > 10000 nM
47 | CC(C)n1cc(C(=O)CF)cn1 | > 10000 nM
48 | CCC(CC)n1cc(C(=O)C(F)F)cn1 | 680 nM
49 | CCC(C)n1cc(C(=O)CF)cn1 (stereo not given) | > 10000 nM
50 | CCC(C)n1cc(C(=O)C(F)(F)F)cn1 (stereo not given) | 8180 nM
51 | CCCC(C)n1cc(C(=O)C(F)(F)F)cn1 (stereo not given) | 19900 nM
52 | CCC(C)n1cc(C(=O)C(F)F)cn1 (stereo not given) | 452 nM
53 | CC(C)(C)c1cccc(C(=O)C(F)(F)F)c1 | > 10000 nM
54 | O=C(CF)c1cnn(C2CCCC2)c1 | > 10000 nM
55 | CC(C)n1cc(C(=O)C(F)(F)F)cn1 | > 10000 nM
56 | CNC(=O)Oc1ccccc1OC(C)C [PROPOXUR] | > 10000 nM
57 | COP(=O)(OC)OC=C(Cl)Cl [DICHLORVOS] | 1650 nM

test system: not listed separately; experiment: Inhibition of recombinant Anopheles gambiae AChE G119S mutant after 330 mins by Ellman assay; conditions: not given; in short: as §2

Row | SMILES | IC50
58 | CCC(CC)n1cc(C(=O)C(F)F)cn1 | 36.7 nM

test system: not listed separately; experiment: Inhibition of recombinant Anopheles gambiae AChE G119S mutant after 60 mins by Ellman assay; conditions: not given

Row | SMILES | IC50
59 | C[Si](C)(C)c1cccc(C(=O)C(F)(F)F)c1 | 10100 nM
60 | CC(C)n1cc(C(=O)CF)cn1 | > 10000 nM
61 | CCC(CC)n1cc(C(=O)C(F)F)cn1 | 125 nM
62 | CCC(C)n1cc(C(=O)CF)cn1 (stereo not given) | > 10000 nM
63 | CCC(C)n1cc(C(=O)C(F)(F)F)cn1 (stereo not given) | 2340 nM
64 | CCCC(C)n1cc(C(=O)C(F)(F)F)cn1 (stereo not given) | 2000 nM
65 | CCC(C)n1cc(C(=O)C(F)F)cn1 (stereo not given) | 185 nM
66 | CC(C)(C)c1cccc(C(=O)C(F)(F)F)c1 | 20800 nM
67 | O=C(CF)c1cnn(C2CCCC2)c1 | > 10000 nM
68 | CC(C)n1cc(C(=O)C(F)(F)F)cn1 | > 10000 nM
69 | CNC(=O)Oc1ccccc1OC(C)C [PROPOXUR] | > 10000 nM
70 | COP(=O)(OC)OC=C(Cl)Cl [DICHLORVOS] | 300 nM

test system: Anopheles gambiae; experiment: Insecticidal activity against Anopheles gambiae G3 assessed as fumigation mortality at 1000 ng/mL after 24 hrs by mason jar assay; assay type: functional; conditions: G3, 24 h; in short: as §1

Row | SMILES | mortality at 1 µg/mL
71 | CCC(CC)n1cc(C(=O)C(F)F)cn1 | 57%
72 | CNC(=O)Oc1ccccc1OC(C)C [PROPOXUR] | 0%

target: T2, Acetylcholinesterase; experiment: Inhibition of recombinant human AChE by Ellman assay; conditions: TDE = time-dependent effect; in short: as §3

Row | SMILES | inhibition
73 | C[Si](C)(C)c1cccc(C(=O)C(F)(F)F)c1 | tde
74 | CCC(C)n1cc(C(=O)C(F)(F)F)cn1 (stereo not given) | tde
75 | CCCC(C)n1cc(C(=O)C(F)(F)F)cn1 (stereo not given) | tde
76 | CC(C)(C)c1cccc(C(=O)C(F)(F)F)c1 | tde
77 | CC(C)n1cc(C(=O)C(F)(F)F)cn1 | tde

target: T1, Acetylcholinesterase; experiment: Inhibition of recombinant Anopheles gambiae wild type AChE after 60 mins by Ellman assay; conditions: not given

Row | SMILES | IC50
78 | C[Si](C)(C)c1cccc(C(=O)C(F)(F)F)c1 | 257 nM
79 | CC(C)n1cc(C(=O)CF)cn1 | > 10000 nM
80 | CCC(CC)n1cc(C(=O)C(F)F)cn1 | 1.22 nM
81 | CCC(C)n1cc(C(=O)CF)cn1 (stereo not given) | 2860 nM
82 | CCC(C)n1cc(C(=O)C(F)(F)F)cn1 (stereo not given) | 2.29 nM
83 | CCCC(C)n1cc(C(=O)C(F)(F)F)cn1 (stereo not given) | 2.06 nM
84 | CCC(C)n1cc(C(=O)C(F)F)cn1 (stereo not given) | 25.2 nM
85 | CC(C)(C)c1cccc(C(=O)C(F)(F)F)c1 | 18.1 nM
86 | O=C(CF)c1cnn(C2CCCC2)c1 | 1540 nM
87 | CC(C)n1cc(C(=O)C(F)(F)F)cn1 | 285 nM
88 | CNC(=O)Oc1ccccc1OC(C)C [PROPOXUR] | 43.6 nM
89 | COP(=O)(OC)OC=C(Cl)Cl [DICHLORVOS] | 60.1 nM

test system: Anopheles gambiae; experiment: Insecticidal activity against Anopheles gambiae G3 assessed as torsal contact toxicity by measuring mortality at 1000 ug/mL after 24 hrs by filter paper based method; assay type: functional; conditions: G3, 24 h
In short: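 Adult susceptible G3 An. gambiae were tested by the WHO treated-paper tarsal contact protocol. Papers were treated with ethanolic compound solutions at 1000 µg/mL and dried overnight. Mosquitoes were exposed 1 h and mortality recorded after 24 h.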

Row | SMILES | mortality at 1000 µg/mL
90 | C[Si](C)(C)c1cccc(C(=O)C(F)(F)F)c1 | 10%
91 | CC(C)n1cc(C(=O)CF)cn1 | 85%
92 | CCC(CC)n1cc(C(=O)C(F)F)cn1 | 0%
93 | CCC(C)n1cc(C(=O)CF)cn1 (stereo not given) | 65%
94 | CCC(C)n1cc(C(=O)C(F)(F)F)cn1 (stereo not given) | 30%
95 | CCCC(C)n1cc(C(=O)C(F)(F)F)cn1 (stereo not given) | 0%
96 | CCC(C)n1cc(C(=O)C(F)F)cn1 (stereo not given) | 50%
97 | CC(C)(C)c1cccc(C(=O)C(F)(F)F)c1 | 8%
98 | O=C(CF)c1cnn(C2CCCC2)c1 | 0%
99 | CC(C)n1cc(C(=O)C(F)(F)F)cn1 | 20%
100 | CNC(=O)Oc1ccccc1OC(C)C [PROPOXUR] | 39%
